Compound activity (PubChem)
KCNK9 block: blocks the human KCNK9 two-pore domain potassium channel | Q9NPC2 | HEK293 KCNK9, FluxOR thallium flux fluorescence; stronger effect = lower value | B-score at 10 µM | hit rate 1.2% among 310,000;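 active means ratio B-score over 3 SD below the library mean, with starting fluorescence within 5 SD of its mean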;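 further: negative B-score means less thallium flux so channel inhibition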
Target sequence (Q9NPC2 whole entry, looked up, the tested form may be a part): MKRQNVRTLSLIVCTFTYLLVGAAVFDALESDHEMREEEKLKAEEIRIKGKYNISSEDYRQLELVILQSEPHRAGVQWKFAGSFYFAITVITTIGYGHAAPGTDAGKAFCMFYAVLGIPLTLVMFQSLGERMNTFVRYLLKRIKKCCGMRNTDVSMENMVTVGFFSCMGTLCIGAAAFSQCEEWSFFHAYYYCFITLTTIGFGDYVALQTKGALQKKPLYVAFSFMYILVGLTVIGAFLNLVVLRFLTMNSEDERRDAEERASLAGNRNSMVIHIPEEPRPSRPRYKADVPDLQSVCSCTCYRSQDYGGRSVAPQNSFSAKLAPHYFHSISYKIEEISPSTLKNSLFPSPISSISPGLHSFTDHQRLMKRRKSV
hERG rescue: compounds protecting human hERG from proarrhythmic drug block. hit rate 0.51% among 310,000. CHO-hERG, FluxOR thallium flux, dofetilide IC70 present. activation (rescue from dofetilide block), less the hit threshold, % at 10 µM;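 active means activation above the mean of controls blocked by dofetilide plus 5 SD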;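 further: thallium influx through hERG after potassium depolarization seen as dye fluorescence rise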
KCNQ1 pot: potentiates or activates the human KCNQ1 potassium channel; B-score at 10 µM; AID 2648; P51787; hit rate 0.35% among 310,000; CHO-K1 KCNQ1, thallium flux FluxOR fluorescence; stronger effect = higher value;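 active means fluorescence ratio B-score, a plate-corrected score, at least three library SD, with initial intensity B-score within 5 SD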
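Medium – assay buffer, equal DMSO in all wells · Material – CHO-K1 cell line with stable KCNQ1 potassium channel expression · Signal – kinetic FluxOR thallium fluorescence, 10-s 1-Hz baseline, 110-s post-stimulus read · Compound – single concentration per compound, DMSO matched to controls · Schedule – 37 °C overnight plating, 90-min dark dye load, 20-min compound pretreatment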
KCNQ1 inh: human KCNQ1 channel inhibition; CHO-K1 KCNQ1, FluxOR thallium flux fluorescence; stronger effect = higher value; B-score at 10 µM; hit rate 1.3% among 310,000; AID 2642;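 active means compounds whose thallium flux B-score, printed positive for inhibition, exceeds three library SD while starting fluorescence stays within three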;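 further: channel opened by potassium depolarization with thallium stimulus after 20 min compound exposure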
KCNK3 inh: human KCNK3 channel inhibition, primary screen; hit rate 0.84% among 340,000; B-score at 10 µM; CHO-KCNK3 thallium flux, FluxOR fluorescence; stronger effect = lower value; O14649;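 active means B-score under library mean minus 4 SD, starting fluorescence ratio at most library mean plus 5 SD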;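 further: more negative B-score means stronger inhibition of thallium flux through KCNK3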
KCNK3 confirm: human KCNK3 channel inhibition, confirmation assay; shares compounds with KCNK3 inh; hit rate 99% among 2,400; CHO-KCNK3 thallium flux, FluxOR fluorescence; 0% buffer, 100% carvedilol maximal block; ratio percent of control, % at 10 µM;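 active means ratio percent of control, averaged over triplicates, above buffer control mean plus 5 SD, cut at about 64% in these data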;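 further: ratio is the fluorescence rise from min to max over baseline after thallium stimulus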
KCNK3 uninduced: activity in cells without induced KCNK3 expression | hit rate 40% among 2,400 | shares compounds with KCNK3 inh | AID 651747 | non-induced KCNK3 parental cells, FluxOR thallium flux; stronger effect = lower value | thallium flux ratio (lower = more inhibition) at 10 µM;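 active means thallium flux ratio, averaged over three wells, more than 5 SD below the buffer control mean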;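 further: host cells are CHO cells without KCNK3 induction; ratio is peak minus trough fluorescence over baseline then normalized to buffer controls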
* hit, by the source's call; i = inactive; . = no result given. Compounds with a hit are over-represented: about 3.1% of the library has one in this group of screens.

SMILES | KCNK9 block | hERG rescue | KCNQ1 pot | KCNQ1 inh | KCNK3 inh | KCNK3 confirm | KCNK3 uninduced
O=[N+]([O-])c1ccc(N2CCN(C(=S)NC3CCCCC3)CC2)cc1 | i | -15 | i | i | -8.8* | 104* | i
Cc1ccc(COc2ccc(Br)cc2/C=N/O)cc1 | i | -3 | i | i | i | . | .
CC(=O)Nc1cc(C(F)(F)F)ccc1Oc1cccc(Br)c1 | i | -10 | i | i | i | . | .
O=C1Nc2ccccc2C12OCC(COc1ccc(Cl)cc1)O2 (centres undefined) | i | -17 | i | i | -10* | 108* | i
Cc1ccccc1-n1nnnc1SCc1csc(-c2ccccc2)n1 | i | -13 | i | i | -11* | 105* | i
Clc1ccccc1OCc1nnc(-c2ccccc2Br)o1 | i | 1 | i | i | i | . | .
Cc1ccccc1CN1CCN(C(=O)CC(C)C)CC1 | i | -7 | i | i | i | . | .
C=C1CCN([C@H](C(=O)O)C(C)C)S(=O)(=O)c2ccccc21 | i | -8 | i | i | i | . | .
COC(=O)c1[nH]c2ccc(Br)cc2c1NC(=O)CN1CCN(C2CCCCC2)CC1 | i | -16 | i | i | i | . | .
Cc1cc(SCC(=O)N/N=C/c2ccc(O)cc2O)nc2ccccc12 | i | -1 | i | i | -12* | 147* | 0.1*
CC(C)C(NC(=O)c1c(F)cccc1F)C(=O)N1CCN(S(=O)(=O)c2ccc(F)cc2)CC1 (centres undefined) | . | . | . | . | i | . | .
O=C(Nc1ccc(Cc2nc3ccccc3s2)cc1)c1ccncc1 | i | -13 | i | i | i | . | .
O=C(N1CCCC1)C12CC3CCC(CC(C3)C1)C2 | i | -11 | i | i | -12* | 86* | i
O=C(Cn1c(=O)n(Cc2ccco2)c(=O)c2c3c(sc21)CCCCC3)c1ccccc1 | i | -5 | i | i | i | . | .
COCCN(C(=O)COC(=O)c1c(NC(C)=O)sc(C)c1C)c1c(N)n(Cc2ccccc2)c(=O)[nH]c1=O | i | -14 | i | i | -9.4* | 97* | i
COc1ccc(C)cc1NC(=O)c1nn(C)c(C(=O)Nc2cc(C)ccc2OC)c1[N+](=O)[O-] | i | -7 | i | i | -9* | 81* | i
CC(=O)c1cc(C(=O)Nc2ccc3ccccc3c2)c(C)o1 | i | -4 | i | i | -11* | 53* | i
COc1cc(CN(C)Cc2cc(=O)oc3cc(C)c(Cl)cc23)ccc1OC(F)F | i | -8 | i | i | -10* | 106* | i
Cn1c(SCCOc2ccccc2F)nc2ccccc2c1=O | i | -12 | i | i | -13* | 110* | i
c1ccc(CN2CCN(c3nc(NCc4ccco4)c4ccccc4n3)CC2)cc1 | i | -38 | i | i | -11* | 141* | 0.1*
O=C(NCC(c1ccco1)N1CCc2ccccc2C1)C(=O)Nc1cc(F)ccc1F (centres undefined) | i | -12 | i | i | i | . | .
O=C1NC(=O)N2CCSC2(Cc2ccccc2)N1 (centres undefined) | . | . | . | . | i | . | .
CC[C@@]1(C(=O)OC)N[C@H](CN(C)S(=O)(=O)c2ccccc2)[C@@H]2C(=O)N(C)C(=O)[C@@H]21 | . | . | . | . | i | . | .
COc1ccc(-c2csc3ncnc(N4CCN(S(=O)(=O)c5ccc(C)cc5)CC4)c23)cc1 | i | -14 | i | i | i | . | .
CCOP(=O)(OCC)c1nc(-c2ccc(Br)cc2)oc1N1CCCCC1 | i | -3 | i | i | -10* | 102* | i
SMILES | KCNK9 block | hERG rescue | KCNQ1 pot | KCNQ1 inh | KCNK3 inh | KCNK3 confirm | KCNK3 uninduced
COc1ccc(C(=S)N2CCOCC2)cc1OC(=O)c1ccccc1Cl | i | -5 | i | i | i | . | .
CCN1C(=O)C(CC(=O)Nc2ccc(OC)cc2)N(CCc2ccccc2)C1=S (centres undefined) | i | -22 | i | i | -8.8* | 113* | i
CCc1noc(C)c1C(=O)Nc1cc(Cl)ccc1N1CCCC1 | i | -10 | i | i | i | . | .
COc1ccccc1NC(=O)c1ccccc1Oc1ccccc1 | i | -8 | i | i | -8.8* | 122* | 0.12*
O=C(Nc1cccc(Cl)c1)ON=C1c2ccccc2-c2ccccc21 | i | -17 | i | i | -8.9* | 135* | 0.13*
COCCN(CCOC)c1nc(-c2ccc(C)cc2)nc2ccccc12 | i | -14 | i | i | -12* | 86* | 0.13*
CC(C)NC(=O)Nc1cccc2c1O[C@H](CN(C)C(=O)NC1CCCCC1)[C@@H](C)CN([C@H](C)CO)C2=O | . | . | . | . | i | . | .
Cc1ccccc1Cn1nc(C)c(NC(=O)c2sc3ccccc3c2Cl)c1C | i | -9 | i | i | -9* | 149* | 0.11*
COc1cccc(NC(=O)CN(C)C(=O)c2cc(-c3cccc(Br)c3)nc3ccccc23)c1 | i | -17 | i | i | -14* | 128* | i
CC1(C)CC(=O)C2=C(C1)c1c(ccc3ccccc13)NC2c1ccc(Br)o1 (centres undefined) | i | -12 | i | i | -10* | 113* | i
O=C(Nc1cccc(Cl)c1)OC1CCCCc2cccnc21 (centres undefined) | i | -3 | i | i | -9.3* | 116* | i
CCc1cc(C(=O)Nc2cc(S(=O)(=O)N(C)C)ccc2C)sc1C | i | -10 | i | i | -9.3* | 90* | i
Cc1ccc(S(=O)(=O)NC2CC(C)(C)NC(C)(C)C2)cc1C | i | 3 | i | i | i | . | .
CCOn1c(=O)c(-c2cccc3ccccc23)[n+]([O-])c2ccccc21 | i | -10 | i | i | i | . | .
CCOC(=O)C1=C(CSc2nc(CC)c(C)cc2C#N)OC(N)=C(C#N)C1c1ccccc1 (centres undefined) | i | -7 | i | i | -9.8* | 109* | i
COc1ccc(C(=O)NCc2ccc3c(c2)OCO3)cc1 | i | -8 | i | i | i | . | .
Cc1cccc(N2CCN(C(=O)COc3ccc4c(C)cc(=O)oc4c3C)CC2)c1C | i | -5 | i | 7* | -9* | 81* | i
CCOC(=O)N1C/C(=C\c2ccccc2)C(=O)/C(=C/c2ccccc2)C1 | i | -13 | i | 10* | -10* | 113* | i
Cc1cccc(-n2ncc3c(N4CCCC4)ncnc32)c1 | i | -12 | i | i | i | . | .
